# Hits are enriched below; roughly 2.8% of the tested compounds scored in any of these assays.
# PAFAH1B2 FP inh: PAFAH1B2 (human) inhibition; 340,000 compounds, 1.2% hits; recombinant PAFAH1B2, FP-rhodamine activity probe, fluorescence polarization; P68402; inhibition, % at 3.39 µM;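 active = inhibition above the mean of all tested compounds plus 3 SD, cut at about 24% in these data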;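 also: 0% = enzyme with DMSO and 100% = wells lacking PAFAH1B2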
# Target sequence (P68402 whole entry, looked up): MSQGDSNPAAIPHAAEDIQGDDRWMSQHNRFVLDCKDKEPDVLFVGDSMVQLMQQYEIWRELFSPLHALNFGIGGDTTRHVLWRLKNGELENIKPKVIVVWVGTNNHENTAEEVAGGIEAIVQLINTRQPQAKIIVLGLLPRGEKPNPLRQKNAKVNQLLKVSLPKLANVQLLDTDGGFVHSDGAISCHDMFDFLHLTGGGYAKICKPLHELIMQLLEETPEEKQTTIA
# HTRA1 inh: inhibitors of human serine peptidase HTRA1; Q92743; recombinant HTRA1, FP-rhodamine activity-based probe, fluorescence polarization; inhibition, % at 5.96 µM; 340,000 compounds, 0.5% hits; AID 504803; in the data active = inhibition above about 36%;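 also: 0% = enzyme with DMSO and 100% = wells lacking enzyme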
# Target sequence (Q92743 whole entry, looked up): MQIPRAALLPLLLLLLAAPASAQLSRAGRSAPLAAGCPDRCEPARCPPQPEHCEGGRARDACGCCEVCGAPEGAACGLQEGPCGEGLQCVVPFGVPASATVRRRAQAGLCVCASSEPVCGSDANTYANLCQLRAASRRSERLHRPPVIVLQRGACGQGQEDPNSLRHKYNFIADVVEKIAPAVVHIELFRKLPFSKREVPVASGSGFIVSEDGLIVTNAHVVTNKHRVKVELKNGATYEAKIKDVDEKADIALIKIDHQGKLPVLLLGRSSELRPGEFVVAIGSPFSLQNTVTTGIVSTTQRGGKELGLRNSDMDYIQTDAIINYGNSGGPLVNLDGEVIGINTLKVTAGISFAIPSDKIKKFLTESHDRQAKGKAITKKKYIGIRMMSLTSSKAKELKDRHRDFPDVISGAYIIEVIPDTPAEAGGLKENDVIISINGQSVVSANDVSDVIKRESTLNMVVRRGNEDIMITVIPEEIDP
# PAFAH2 inh: inhibitors of human PAFAH2 | Q99487 | recombinant PAFAH2, FP-rhodamine activity probe, fluorescence polarization | inhibition, % at 3.39 µM | 340,000 compounds, 0.99% hits;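 active = inhibition above the mean over all tested compounds plus 3 SD, cut at about 30% in these data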;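 also: inhibitors block probe labeling of enzyme so polarization drops; 0% = enzyme with DMSO and 100% = wells lacking PAFAH2 protein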
# pPAFAH FP inh: pPAFAH (human) enzyme inhibition; AID 463082; recombinant pPAFAH, FP-rhodamine probe fluorescence polarization; 330,000 compounds, 1.5% hits; inhibition, % at 3.39 µM;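 active = inhibition above the mean inhibition across the screen plus 3 SD, cut at about 25% in these data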;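 also: inhibitors block binding of the rhodamine activity-based probe so polarization drops; 0% = enzyme with DMSO and 100% = wells lacking pPAFAH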
# ABHD4 inh: ABHD4 (mouse) inhibition, primary FP screen | Q8VD66 | purified mABHD4, FP-Rh probe fluorescence polarization | inhibition, % at 8.92 µM | 370,000 compounds, 0.54% hits;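 active = inhibition exceeding the mean over every tested compound plus 3 SD, cut at about 30% in these data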;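 also: 0% = plate median of compound wells and 100% = S159A mutant with DMSO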
#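 Test system: mABHD4 protein; Read-out basis: % inhibition; Incubation: 45 min + 60 min at 25 °C; Repeats: single replicate; Technique: fluorescence polarization with parallel and perpendicular emission, 525/598 nm; Compound: 8.92 µM, single dose; Benchmarks: full inhibition S159A mutant plus DMSO, zero as sample-well median.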
# PAFAH1B3 inh: blocks human PAF acetylhydrolase 1B catalytic subunit 3 | Q15102 | recombinant PAFAH1B3, FP-rhodamine probe, fluorescence polarization | inhibition, % at 3.39 µM | 340,000 compounds, 0.28% hits | AID 492972;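 active = inhibition above the screen-wide average of all tested compounds plus 3 SD, cut at about 25% in these data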;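 also: 0% = enzyme with DMSO only and 100% = wells lacking PAFAH1B3 protein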
# pPAFAH confirm: confirmation of human plasma PAF acetylhydrolase (pPAFAH) inhibitors. 2,300 compounds, 72% hits. recombinant pPAFAH, FP-Rh probe fluorescence polarization. shares compounds with pPAFAH FP inh. inhibition, % at 3.39 µM;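 active = mean inhibition of the triplicate above the hit cutoff set for the earlier primary screen, cut at about 25% in these data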;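 also: 0% = enzyme with DMSO and 100% = wells lacking pPAFAH enzyme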
# PAFAH2 confirm: confirmation of human PAFAH2 inhibitors; shares compounds with PAFAH2 inh; recombinant PAFAH2, FP-rhodamine activity probe, fluorescence polarization; inhibition, % at 3.39 µM; 2,300 compounds, 65% hits;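 active = mean inhibition over three repeats above a set limit taken from the earlier primary screen, cut at about 30% in these data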;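 also: inhibitor blocks binding of rhodamine activity probe so polarization falls; 0% = enzyme with DMSO and 100% = wells lacking PAFAH2 protein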
# HTRA1 conf: HTRA1 (human) inhibition, confirmation | shares compounds with HTRA1 inh | recombinant HTRA1, FP-rhodamine activity-based probe, fluorescence polarization | inhibition, % at 5.96 µM | 1,600 compounds, 66% hits | AID 540248;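 active = mean inhibition over three repeats above a set limit taken from the earlier primary screen, cut at about 37% in these data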;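 also: 0% = HTRA1 with DMSO and 100% = wells lacking HTRA1; inhibitors block probe binding so polarization drops and inhibition rises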
# Starred values were filed as active, the others as inactive; / = not tested or not shown.
SMILES,PAFAH1B2 FP inh,HTRA1 inh,PAFAH2 inh,pPAFAH FP inh,ABHD4 inh,PAFAH1B3 inh,pPAFAH confirm,HTRA1 conf,others
O=C(O)C1Nc2c(Cl)cc(Cl)c(Cl)c2C2C=CCC12 (stereo not drawn),11.3,42.4*,54.5*,41.0*,17.8,8.7,33.2*,38.0*,
CCc1ccc(S(=O)(=O)/N=C2\C=C(Nc3ccc(O)cc3)C(=O)c3ccccc32)cc1,31.1*,78.5*,37.2*,34.8*,/,65.8*,33.1*,80.3*,
Cc1cccc(CNC(=S)OCCN2CCCC23CCC(c2ccccc2)CC3)c1 (stereo not drawn),/,/,/,/,7.1,/,/,/,
Cc1nc(N)sc1N=Nc1ccccc1C(F)(F)F,3.4,40.0*,-1.9,41.8*,9.1,11.9,30.2*,30.4,
O=[N+]([O-])c1cccc(NCCCN2CCC(C(O)(c3ccccc3)c3ccccc3)CC2)c1,/,/,/,/,14.8,/,/,/,
O=C(C1=C(O)C(=O)N(c2nc3ccc(Cl)cc3s2)C1c1ccco1)c1ccco1 (stereo not drawn),7.3,38.9*,28.0,48.9*,28.0,12.1,38.4*,-54.0,
O=C(O)c1ccc2c(=O)n3c(nc2c1)/C(=C/c1ccc(C(F)(F)F)cc1)CC3,2.4,-6.7,-63.3,2.4,-6.4,4.9,/,/,
CCCCn1c(SCC(=O)c2ccc(O)c(O)c2)nc2ccsc2c1=O,15.4,59.4*,27.7,42.2*,/,1.8,87.6*,61.0*,
COC(=O)c1cccc(NC(=O)Cc2coc3cc(OC)ccc23)c1,1.5,-25.6,-0.9,2.9,-14.4,1.7,/,/,
COC(C/C=C/C(=O)COCc1ccccc1)OC,6.4,4.2,-4.5,/,7.5,-0.9,/,/,
CCOC(=O)C1CCN(C(=O)C(C)(C)NC(=O)Nc2ccc(N(C)C)cc2)CC1,/,/,/,/,7.9,/,/,/,
CCn1c(CSc2nc3ccccc3s2)nnc1SCC(=O)c1ccc(O)c(O)c1,7.1,54.6*,49.7*,40.5*,20.2,11.5,93.8*,86.5*,PAFAH2 confirm=23.1
CCCCCCCCN1C(=O)[C@@H](CC(=O)NCC2CCCCC2)C[C@@]2(C(=O)OC)C1=C[C@H](C(C)C)O[C@@H]2C1CC1,/,/,/,/,0.6,/,/,/,
Cc1nc2cc(-c3ccsc3-n3c(C)ccc3C)[nH]n2c(=O)c1Cl,3.0,37.7*,84.2*,54.6*,7.5,5.5,47.4*,3.4,
COc1cccc(NS(=O)(=O)c2ccc3c(c2)C2C=CCC2C(c2ccc(C(=O)O)cc2)N3)c1 (stereo not drawn),36.4*,49.0*,68.1*,61.0*,27.6,40.2*,60.5*,15.1,
O=C(Cc1cnn(-c2ccccc2)c1)c1ccc(O)c(O)c1O,0.4,68.7*,22.3,72.5*,24.3,4.9,53.9*,93.6*,
CCC(C)N(C(C)CC)S(=O)(=O)c1ccc2[nH]c(=O)oc2c1 (stereo not drawn),/,/,/,/,-5.2,/,/,/,
O=C1c2ccccc2-c2onc3ccc(NCc4ccco4)c1c23,105.2*,117.1*,120.7*,81.7*,/,103.8*,103.5*,108.4*,
O=C(O)c1ccc2c(c1)[C@@H]1C=CC[C@@H]1[C@H](c1ccccn1)N2,32.7*,46.5*,49.2*,64.4*,70.3*,61.0*,14.6,22.1,
COc1ccc(C=NNc2ccc(S(=O)(=O)Nc3ccccc3C(=O)O)cc2[N+](=O)[O-])c(OC)c1,34.1*,46.6*,55.6*,62.9*,/,29.2*,90.9*,39.2*,
CCCSC1=N/C(=C\c2ccsc2)C(=O)S1,-0.9,-7.6,9.2,-5.6,3.9,4.8,/,/,
COC(=O)[C@H](C(C)C)N(CCc1cn(Cc2ccccc2)nn1)S(=O)(=O)c1ccccc1Br,/,/,/,/,-5.9,/,/,/,
Oc1ccccc1/C=N/NC(=S)NC1CC2CC1C1C=CCC21 (stereo not drawn),12.7,36.8*,51.5*,14.3,6.6,20.3,/,13.9,PAFAH2 confirm=14.2
COc1ccc(C(=O)O)cc1S(=O)(=O)Nc1ccc(C)cc1,13.3,-7.0,-6.6,3.7,-2.2,0.9,/,/,
O=C(O)C1Nc2c(Cl)cc(Cl)cc2C2C=CCC12 (stereo not drawn),36.1*,55.1*,82.3*,81.1*,/,22.2,42.8*,49.4*,
SMILES,PAFAH1B2 FP inh,HTRA1 inh,PAFAH2 inh,pPAFAH FP inh,ABHD4 inh,PAFAH1B3 inh,pPAFAH confirm,HTRA1 conf,others
O=C(O)C1Nc2ccc(Br)cc2C2C=CCC12 (stereo not drawn),46.6*,74.7*,79.0*,70.4*,/,39.6*,61.0*,68.8*,
Cc1noc(C)c1COC(=O)c1cccc(S(=O)(=O)N2CCOCC2)c1,3.2,-0.7,-6.4,4.8,0.9,5.4,/,/,
COc1cccc(N=Nc2ccc3cccnc3c2O)c1,5.4,76.9*,-1.7,57.9*,21.5,18.2,33.3*,76.7*,
COC(=O)[C@]12C[C@H](CC(=O)NCc3cccc4ccccc34)C(=O)N(CCc3ccc(OC)c(OC)c3)C1=C[C@H](COCc1ccccc1)O[C@@H]2C,/,/,/,/,-6.5,/,/,/,
COc1ccc(/C=N\NC(=O)c2cc(O)c(O)c(O)c2)cc1COc1ccc(C(=O)OCC(C)C)cc1,13.2,58.3*,30.6*,85.4*,6.5,26.3*,87.5*,55.1*,
C/C(CC(=O)Nc1ccc2ccccc2c1)=N\NC(=O)c1ccc(O)c(O)c1,4.6,68.6*,14.2,53.8*,9.3,11.7,54.8*,84.0*,
CN(CC#Cc1ccccc1)C(N)=NC(=O)/C=C/c1ccccc1,/,/,/,/,1.0,/,/,/,
Cc1ccc(/C=C2/SC(=S)N(CCCC(=O)Nc3cc([N+](=O)[O-])ccc3O)C2=O)cc1,4.1,-4.7,32.4*,7.6,-4.1,8.9,/,/,PAFAH2 confirm=15.7

# Screening data deposited in PubChem BioAssay by The Scripps Research Institute Molecular Screening Center.
